Experimental findings from ChEMBL document CHEMBL1287763, “Antiangiogenic properties of substituted (Z)-(±)-2-(N-benzylindol-3-ylmethylene)quinuclidin-3-ol/one analogs and their derivatives” (Bioorg Med Chem Lett, 2010) are described below.

Active and inactive are the calls of the source. The calls are words filed in the database; no cut-off is given here.

Series [1] deals with HUVEC. The series can be described thus: Antiangiogenic activity against HUVEC assessed as inhibition of cell migration at 10 uM after 20 hrs by scratch assay. Type of series: functional, cell-based. To be noted: Homo sapiens. A digest of the protocol: (§1)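 Confluent HUVEC monolayers were scratched with a pipette tip and washed twice with PBS. Compound was added in HUVEC medium, and cells were incubated at 37°C for 20 h. Images were taken at 0 h (right after compound addition) and at 20 h. Migration was compared with cells not given compound.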

The subject of series [2] is HUVEC. The series can be described thus: Antiangiogenic activity against HUVEC assessed as inhibition of cell migration at 25 uM after 20 hrs by scratch assay. The format is functional, cell-based. To be noted: Homo sapiens. The essentials: as §1
Series [3] has as its system HUVEC. Description: Inhibition of ECTO-NOX in HUVEC assessed as reduction of WST-1 at 10 uM […]. To be noted: Homo sapiens. The format is cell-based. The essentials:
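HUVECs were grown for 24 h after seeding, then treated for 20 h in duplicate with analog (0.5, 1, 5, 10 µM) or DMSO solvent. WST-1 reduction was then measured following the kit protocol, read as optical density at 450 nm.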
On the technique in general: Tetrazolium dyes change colour on reduction, which living cells bring about.

Series [4] deals with HUVEC. The series can be described thus: Cytotoxicity against HUVEC assessed as cell viability at 10 uM after 6 hrs by crystal violet staining. Type of series: cell-based. To be noted: human.
The subject of series [5] is HUVEC. Description: Antiangiogenic activity against HUVEC assessed as inhibition of p70S6K1 phosphorylation at T389. To be noted: Homo sapiens. The format is functional, cell-based.

For `Cc1cccc(Cn2cc(/C=C3/C(O)C4CCN3CC4)c3cc(C)ccc32)c1` (centres undefined), the result with HUVEC [1] and in the series on HUVEC [2] was Active. Moreover, the “ECTO-NOX inhibition (active/not active)” value in the series on HUVEC [3] was “inactive”. Further, the Activity result with HUVEC [4] was “Non-toxic”.

In the case of `NC(=O)N/N=C1/C(=C/c2cn(S(=O)(=O)c3ccccc3)c3ccccc23)N2CCC1CC2`, the result in the series with HUVEC [1] and in the series with HUVEC [2] was Active. Further, the “ECTO-NOX inhibition (active/not active)” value in the series with HUVEC [3] is “inactive”.

Consider `Cc1ccc(S(=O)(=O)n2cc(/C=C3/C(O)C4CCN3CC4)c3ccccc32)cc1` (centres undefined), for which the “ECTO-NOX inhibition (active/not active)” value in the series on HUVEC [3] is “inactive”.

Take `O=S(=O)(c1ccccc1)n1cc(/C=C2/C(=N/O)C3CCN2CC3)c2ccccc21`: the outcome in the series on HUVEC [1] and in the series with HUVEC [2] was Active. Further, the “ECTO-NOX inhibition (active/not active)” value in the series on HUVEC [3] was “Active”. In the series on HUVEC [5], the inhibition entry was “Active”. In addition, in the series with HUVEC [4], the Activity entry is recorded as “Non-toxic”.

On to `OC1/C(=C/c2cn(Cc3ccccc3)c3ccc(Br)cc23)N2CCC1CC2` (centres undefined), for which the result with HUVEC [1] and in the series on HUVEC [2] was Active. Besides, the “ECTO-NOX inhibition (active/not active)” value with HUVEC [3] was “inactive”. Moreover, the Activity result in the series with HUVEC [4] is on record as “Non-toxic”.

In the case of `OC1/C(=C/c2cn(Cc3cccc(F)c3)c3ccc(Br)cc23)N2CCC1CC2` (centres undefined), the outcome in the series on HUVEC [1] and with HUVEC [2] was Active. Further, the Activity result with HUVEC [4] was “Non-toxic”.

For `O=C(Nc1ccccc1)OC1/C(=C/c2cn(S(=O)(=O)c3ccccc3)c3ccccc23)N2CCC1CC2` (centres undefined), the result with HUVEC [1] and in the series on HUVEC [2] was Active.

For `OC1/C(=C/c2cn(Cc3cccc(F)c3)c3ccccc23)N2CCC1CC2` (centres undefined), the result with HUVEC [1] and in the series with HUVEC [2] was Active. Moreover, the “ECTO-NOX inhibition (active/not active)” value in the series with HUVEC [3] was “inactive”. Further, the Activity result with HUVEC [4] is reported as “Non-toxic”.

Turning to `O=[N+]([O-])c1ccc2c(c1)c(/C=C1/C(O)C3CCN1CC3)cn2Cc1ccccc1` (centres undefined), the result with HUVEC [1] and in the series on HUVEC [2] was Active. The Activity entry in the series with HUVEC [4] is recorded as “Non-toxic”.
